Assay results published in ChEMBL document CHEMBL2010740, “Synthesis and evaluation of 2-amido-3-carboxamide thiophene CB₂ receptor agonists for pain management” (Bioorg Med Chem Lett, 2012).

Assays:
Cannabinoid receptor 2 [1] = molecular target: T1, Cannabinoid receptor 2 (Homo sapiens, UniProt P34972); assay: Displacement of [3H]CP-55940 from human recombinant CB2 receptor expressed in HEK293 cells after 90 mins; type: cell-based
Method in brief: (§1)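 Competitive binding: [³H]CP-55,940 displaced from membranes of HEK 293 cells stably transfected with human or rat CB₂, or CHO cells stably transfected with human or rat CB₁. Reported as pKi. Determinations >2 (duplicate of duplicate).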

Cannabinoid receptor 2 [2] = molecular target: T2, Cannabinoid receptor 2 (Rattus norvegicus, UniProt Q9QZN9); assay: Displacement of [3H]CP-55940 from rat recombinant CB2 receptor expressed in HEK293 cells after 90 mins; type: cell-based; method in brief: as §1
T2 sequence (Q9QZN9 whole entry): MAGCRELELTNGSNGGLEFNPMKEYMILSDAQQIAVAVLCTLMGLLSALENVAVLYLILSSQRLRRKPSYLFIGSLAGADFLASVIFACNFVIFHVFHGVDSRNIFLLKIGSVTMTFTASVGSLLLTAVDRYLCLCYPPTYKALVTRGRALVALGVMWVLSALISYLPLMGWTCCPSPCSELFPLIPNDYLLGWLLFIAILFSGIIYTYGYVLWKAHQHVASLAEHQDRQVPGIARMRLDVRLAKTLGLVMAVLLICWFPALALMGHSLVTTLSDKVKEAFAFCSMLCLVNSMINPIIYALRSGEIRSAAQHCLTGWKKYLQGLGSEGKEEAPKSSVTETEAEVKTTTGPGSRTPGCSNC

Cannabinoid receptor 1 [3] = molecular target: Cannabinoid receptor 1 (Homo sapiens, UniProt P21554); assay: Displacement of [3H]CP-55940 from human recombinant CB1 receptor expressed in CHO cells after 90 mins; type: cell-based; method in brief: as §1
Cannabinoid receptor 1 [4] = molecular target: Cannabinoid receptor 1 (Rattus norvegicus, UniProt P20272); assay: Displacement of [3H]CP-55940 from rat recombinant CB1 receptor expressed in CHO cells after 90 mins; type: cell-based; method in brief: as §1
Cannabinoid receptor 2 [5] = molecular target: T1, Cannabinoid receptor 2; assay: Agonist activity at human recombinant CB2 receptor expressed in HEK293 cells co-expressing chimeric Gaq/o protein by FLIPR assay; type: functional, cell-based
Method in brief: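 FLIPR functional assay in HEK 293 cells stably co-expressing chimeric Gαq/o protein and the CB receptor. Net peak evoked response was compared with the peak response to CP-55,940.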

Cannabinoid receptor 2 [6] = molecular target: T1, Cannabinoid receptor 2; assay: Agonist activity at human recombinant CB2 receptor expressed in HEK293 cells assessed as inhibition of forskolin-induced cAMP production after 20 mins by ELISA; type: functional, cell-based
Method in brief: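 cAMP assay in HEK 293 cells stably expressing the relevant CB receptor, with a fixed concentration of forskolin. cAMP was quantified by ELISA. Activation is given as percent of the CP-55,940 control response.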

T1 sequence (P34972 whole entry): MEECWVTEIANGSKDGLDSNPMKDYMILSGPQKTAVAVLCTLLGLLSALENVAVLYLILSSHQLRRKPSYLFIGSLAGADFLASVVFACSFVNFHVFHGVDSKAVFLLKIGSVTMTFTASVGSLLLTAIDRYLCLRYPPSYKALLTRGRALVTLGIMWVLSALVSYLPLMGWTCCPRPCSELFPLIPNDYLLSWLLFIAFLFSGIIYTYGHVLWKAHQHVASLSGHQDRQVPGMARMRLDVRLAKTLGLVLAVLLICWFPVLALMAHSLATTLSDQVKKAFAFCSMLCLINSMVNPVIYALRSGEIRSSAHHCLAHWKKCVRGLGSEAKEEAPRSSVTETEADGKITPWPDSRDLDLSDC
Chain of Cannabinoid receptor 1 (Homo sapiens, UniProt P21554) (P21554 whole entry): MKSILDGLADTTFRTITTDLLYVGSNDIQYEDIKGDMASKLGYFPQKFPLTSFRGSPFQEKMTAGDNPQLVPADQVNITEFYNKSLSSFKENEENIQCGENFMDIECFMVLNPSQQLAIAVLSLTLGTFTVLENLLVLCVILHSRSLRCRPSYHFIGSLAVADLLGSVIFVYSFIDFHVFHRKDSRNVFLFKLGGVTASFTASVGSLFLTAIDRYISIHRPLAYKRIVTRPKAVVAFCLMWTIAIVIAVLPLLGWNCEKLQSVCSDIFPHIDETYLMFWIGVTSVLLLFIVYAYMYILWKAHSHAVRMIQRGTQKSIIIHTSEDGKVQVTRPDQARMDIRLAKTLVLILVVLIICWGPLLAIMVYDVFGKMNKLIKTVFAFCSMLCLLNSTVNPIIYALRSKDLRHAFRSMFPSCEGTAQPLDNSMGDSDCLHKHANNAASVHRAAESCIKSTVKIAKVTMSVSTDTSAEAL
Chain of Cannabinoid receptor 1 (Rattus norvegicus, UniProt P20272) (P20272 whole entry): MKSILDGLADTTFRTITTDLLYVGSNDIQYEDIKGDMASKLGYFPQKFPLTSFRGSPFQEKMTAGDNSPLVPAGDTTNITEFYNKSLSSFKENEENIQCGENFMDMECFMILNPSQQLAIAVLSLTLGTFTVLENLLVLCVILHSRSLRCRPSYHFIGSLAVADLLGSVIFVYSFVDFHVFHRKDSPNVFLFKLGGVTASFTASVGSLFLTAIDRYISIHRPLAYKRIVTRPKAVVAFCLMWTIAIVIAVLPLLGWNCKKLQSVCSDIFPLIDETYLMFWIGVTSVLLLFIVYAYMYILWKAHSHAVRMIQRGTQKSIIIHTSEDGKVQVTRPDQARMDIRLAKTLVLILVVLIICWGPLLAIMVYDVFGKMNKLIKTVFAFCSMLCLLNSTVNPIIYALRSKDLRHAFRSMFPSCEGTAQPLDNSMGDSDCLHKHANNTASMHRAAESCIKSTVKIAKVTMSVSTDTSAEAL

Row | SMILES | Ki (Cannabinoid receptor 2 [1]) | Ki (Cannabinoid receptor 2 [2]) | Ki (Cannabinoid receptor 1 [3]) | Ki (Cannabinoid receptor 1 [4]) | IC50 (Cannabinoid receptor 2 [5]) | IC50 (Cannabinoid receptor 2 [6])
1 | O=C(c1c(NC(=O)C23CC4CC(CC2C4)C3)sc2c1CCOC2)N1CCOCC1 | 91.2 nM | > 10000 nM | > 10000 nM | > 10000 nM | – | –
2 | COCCNC(=O)c1c(NC(=O)C23CC4CC(CC2C4)C3)sc2c1CCOC2 | 120 nM | 263 nM | > 10000 nM | – | – | –
3 | CCCNC(=O)c1c(NC(=O)C23CC4CC(CC2C4)C3)sc2c1CCCC2 | 1.95 nM | 3.55 nM | 1910 nM | 46.8 nM | 83.2 nM | 9.77 nM
